Results published in ChEMBL document CHEMBL1123602, “Synthesis and biological properties of N3-(4-methoxyfumaroyl)-L-2,3-diaminopropanoic acid dipeptides, a novel group of antimicrobial agents” (1987).
Values after ≈ are worked out from the molar mass of the structure shown.

Assays:
[1] = tested on: Bacillus pumilus; test: Antimicrobial activity against the strain of Bacillus pumilus(1697); format: functional
In short: (§1)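 Agar dilution MIC on minimal agar Davis medium with 0.1% yeast extract and 0.1% casamino acids containing compound at 200 to 0.2 μg/mL (twofold steps). Cells at 10⁵ cfu/mL were loop-applied to the surface and incubated 24 h at 37 °C. Plates were read visually; MIC is the lowest concentration giving complete growth inhibition.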

[2] = tested on: Candida albicans; test: Antimicrobial activity against the strain of Candida albicans(AMB 25); format: functional
In short: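 MIC by serial twofold dilution, 200 to 0.2 μg/mL, in YNB with 1% glucose. The inoculum was 10⁴ cfu/mL of an overnight culture grown in the same medium, incubated 48 h at 30 °C. Growth was read turbidimetrically; MIC is the lowest concentration giving complete growth inhibition.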

[3] = tested on: Shigella sonnei; test: Antimicrobial activity against the strain of Shigella sonnei(433); format: functional; in short: as §1
[4] = tested on: Staphylococcus aureus; test: Antimicrobial activity against the strain of Staphylococcus aureus (209P); format: functional; in short: as §1
[5] = tested on: Escherichia coli; test: Antimicrobial activity against the strain of Escherichia coli(ATCC 9637); format: functional; in short: as §1
[6] = tested on: Shigella sonnei; test: Antibacterial activity against Shigella sonnei 433 strain in medium after incorporation of 10 nmol of Met-Val dipeptide antagonist per disk.
[7] = tested on: Shigella sonnei; test: Antibacterial activity against Shigella sonnei 433 strain in medium after incorporation of 10 nmol of GlcNAc antagonist per disk.
[8] = tested on: Bacillus pumilus; test: Antibacterial activity against Bacillus pumilus CCM 1697 strain in medium*after incorporation of 10 nmol of GlcNAc antagonist per disk.
[9] = tested on: Bacillus pumilus; test: Antibacterial activity against Bacillus pumilus CCM 1697 strain in medium after incorporation of 10 nmol of Leu-Met dipeptide antagonist per disk.
[10] = tested on: Bacillus pumilus; test: Antibacterial activity against Bacillus pumilus CCM 1697 strain in medium after incorporation of 10 nmol of Met-Val dipeptide antagonist per disk.
[11] = tested on: Shigella sonnei; test: Antibacterial activity against Shigella sonnei 433 strain in medium after incorporation of 10 nmol of Leu-Met dipeptide antagonist per disk.
[12] = tested on: Candida albicans; test: Activity against Candida albicans ATCC 26278 strain in YNB medium after incorporation of 10 ug per disk expressed as zone size; format: functional
In short: (§2)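 C. albicans disk diffusion. YNB medium with 1% glucose and 1% agar was seeded with 10⁴ cfu/mL cells from an overnight Sabouraud culture and poured into dishes. Water-dissolved peptide was loaded onto 6.35-mm paper disks, which were placed on the agar. Zones of inhibition were measured after 48 h at 30 °C.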

[13] = tested on: Candida albicans; test: Activity against Candida albicans ATCC 26278 strain in YNB medium after incorporation of 20 ug per disk expressed as zone size; format: functional; in short: as §2
[14] = tested on: Candida albicans; test: Antifungal activity against Candida albicans ATCC 26278 strain in medium after incorporation of 10 nmol of Met-Val dipeptide antagonist per disk.; format: functional
In short: (§3)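 Disk diffusion with the antagonist (GlcNAc or dipeptide) applied to the same 6.35-mm disk as the FMDP dipeptide. Base layer is YNB with 1% glucose and 1% agar, seeded with 10⁴ cfu/mL C. albicans from an overnight Sabouraud culture. Peptides were dissolved in water. Inhibition zones were measured after 48 h at 30 °C.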

[15] = tested on: Candida albicans; test: Antifungal activity against Candida albicans ATCC 26278 strain in medium after incorporation of 10 nmol of Leu-Met dipeptide antagonist per disk.; format: functional; in short: as §3
[16] = tested on: Candida albicans; test: Antifungal activity against Candida albicans ATCC 26278 strain in YNB medium after incorporation of 10 ug per disk.; format: functional; in short: as §2
[17] = tested on: Candida albicans; test: Antifungal activity against Candida albicans ATCC 26278 strain in medium after incorporation of 10 nmol of GlcNAc antagonist per disk.; format: functional; in short: as §3
[18] = tested on: Candida albicans; test: Antifungal activity against Candida albicans ATCC 26278 strain in YNB medium after incorporation of 20 ug per disk.; format: functional; in short: as §2

MIC [1] [µg/mL]	MIC [2] [µg/mL]	MIC [3] [µg/mL]	MIC [4] [µg/mL]	MIC [5] [µg/mL]	SMILES	other results
> 200	1.56 (≈ 4.29 µM)	> 200	> 200	> 200	COC(=O)/C=C/C(=O)NC[C@@H](N)C(=O)N[C@@H](Cc1ccccc1)C(=O)O	–
0.8 (≈ 2.54 µM)	1.56 (≈ 4.95 µM)	1.56 (≈ 4.95 µM)	12.5 (≈ 39.6 µM)	100 (≈ 317 µM)	COC(=O)/C=C/C(=O)NC[C@@H](NC(=O)[C@@H](N)C(C)C)C(=O)O	–
> 200	> 200	> 200	> 200	> 200	COC(=O)/C=C/C(=O)NC[C@@H](N)C(=O)NCC(=O)O	–
0.4 (≈ 1.21 µM)	0.8 (≈ 2.43 µM)	3.12 (≈ 9.47 µM)	25 (≈ 75.9 µM)	100 (≈ 304 µM)	CCCC[C@H](N)C(=O)N[C@H](CNC(=O)/C=C/C(=O)OC)C(=O)O	Zone size [6]: 10 mm; Zone size [7]: 0 mm; Zone size [8]: 0 mm; Zone size [9]: 0 mm; Zone size [10]: 0 mm; Zone size [11]: 11 mm
> 200	3.12 (≈ 9.47 µM)	> 200	100 (≈ 304 µM)	> 200	COC(=O)/C=C/C(=O)NC[C@@H](N)C(=O)N[C@@H](CC(C)C)C(=O)O	–
–	–	–	–	–	Clc1ccc(COC(Cn2ccnc2)c2ccc(Cl)cc2Cl)c(Cl)c1 (stereo unspecified) [MICONAZOLE]	Zone size [12]: 27 mm; Zone size [13]: 32 mm
> 200	> 200	> 200	> 200	> 200	COC(=O)/C=C/C(=O)NC[C@@H](N)C(=O)O	–
12.5 (≈ 32.9 µM)	50 (≈ 132 µM)	25 (≈ 65.9 µM)	100 (≈ 264 µM)	> 200	COC(=O)/C=C/C(=O)NC[C@@H](NC(=O)[C@@H](N)Cc1ccc(O)cc1)C(=O)O	–
6.25 (≈ 17.2 µM)	12.5 (≈ 34.4 µM)	12.5 (≈ 34.4 µM)	100 (≈ 275 µM)	> 200	COC(=O)/C=C/C(=O)NC[C@@H](NC(=O)[C@@H](N)Cc1ccccc1)C(=O)O	–
1.56 (≈ 4.74 µM)	0.8 (≈ 2.43 µM)	1.56 (≈ 4.74 µM)	12.5 (≈ 38 µM)	100 (≈ 304 µM)	COC(=O)/C=C/C(=O)NC[C@@H](NC(=O)[C@@H](N)CC(C)C)C(=O)O	Zone size [14]: 0 mm; Zone size [15]: 0 mm; Zone size [16]: 39 mm; Zone size [17]: 0 mm; Zone size [18]: 41 mm
–	–	–	–	–	Clc1ccccc1C(c1ccccc1)(c1ccccc1)n1ccnc1 [CLOTRIMAZOLE]	Zone size [16]: 17 mm; Zone size [18]: 21 mm
25 (≈ 91.5 µM)	12.5 (≈ 45.7 µM)	50 (≈ 183 µM)	> 200	> 100	COC(=O)/C=C/C(=O)NC[C@@H](NC(=O)CN)C(=O)O	–
> 200	3.12 (≈ 10.9 µM)	> 200	> 200	> 200	COC(=O)/C=C/C(=O)NC[C@@H](N)C(=O)N[C@@H](C)C(=O)O	–
3.12 (≈ 8.98 µM)	0.8 (≈ 2.3 µM)	3.12 (≈ 8.98 µM)	50 (≈ 144 µM)	100 (≈ 288 µM)	COC(=O)/C=C/C(=O)NC[C@@H](NC(=O)[C@@H](N)CCSC)C(=O)O	–
> 200	1.56 (≈ 4.49 µM)	> 200	> 200	> 200	COC(=O)/C=C/C(=O)NC[C@@H](N)C(=O)N[C@@H](CCSC)C(=O)O	Zone size [14]: 0 mm; Zone size [15]: 0 mm; Zone size [16]: 31 mm; Zone size [17]: 0 mm; Zone size [18]: 35 mm
> 200	> 200	> 200	> 200	> 200	COC(=O)/C=C/C(=O)NC[C@@H](N)C(=O)N[C@H](CNC(=O)/C=C/C(=O)OC)C(=O)O	–
0.4 (≈ 1.27 µM)	0.4 (≈ 1.27 µM)	3.12 (≈ 9.89 µM)	12.5 (≈ 39.6 µM)	100 (≈ 317 µM)	CCC[C@H](N)C(=O)N[C@H](CNC(=O)/C=C/C(=O)OC)C(=O)O	Zone size [16]: 40 mm; Zone size [18]: 42 mm
–	–	–	–	–	C[C@@H]([C@H](N)C(=O)N[C@H](C(=O)O)[C@H]1O[C@@H](n2ccc(=O)[nH]c2=O)[C@H](O)[C@@H]1O)[C@H](O)c1ccc(O)cn1.C[C@@H]([C@H](N)C(=O)N[C@H](C(=O)O)[C@H]1O[C@H](n2cc(C=O)nc2O)[C@H](O)[C@@H]1O)[C@H](O)c1ccc(O)cn1	Zone size [12]: 25 mm; Zone size [13]: 28 mm
1.56 (≈ 5.43 µM)	0.8 (≈ 2.78 µM)	3.12 (≈ 10.9 µM)	50 (≈ 174 µM)	100 (≈ 348 µM)	COC(=O)/C=C/C(=O)NC[C@@H](NC(=O)[C@H](C)N)C(=O)O	–
100 (≈ 290 µM)	> 200	> 200	> 200	> 200	COC(=O)/C=C/C(=O)NC[C@@H](NC(=O)[C@@H](N)CCCCN)C(=O)O	–
> 200	6.25 (≈ 19.8 µM)	> 200	100 (≈ 317 µM)	> 200	COC(=O)/C=C/C(=O)NC[C@@H](N)C(=O)N[C@H](C(=O)O)C(C)C	–
> 200	6.25 (≈ 19.8 µM)	> 200	100 (≈ 317 µM)	> 200	CCC[C@H](NC(=O)[C@H](N)CNC(=O)/C=C/C(=O)OC)C(=O)O	–
> 200	25 (≈ 65.9 µM)	> 200	> 200	> 200	COC(=O)/C=C/C(=O)NC[C@@H](N)C(=O)N[C@@H](Cc1ccc(O)cc1)C(=O)O	–
–	–	–	–	–	Nc1nc(=O)[nH]cc1F [FLUCYTOSINE]	Zone size [16]: 35 mm; Zone size [18]: 39 mm
